Test results published in paper PMC8419023 (Structure (London, England : 1993), 2021).

How the values were obtained:
CDK2-cyclin A = CDK2-cyclin A (Homo sapiens, UniProt P20248+P24941); test: GST pull down, CDK2-cyclin A; assay type: binding; conditions: 25 mM HEPES pH 7.5, 150 mM NaCl, 1 mM DTT, 0.01% NP-40; 1 h, 4°C; SDS-PAGE; three experiments; Figure 1B
Procedure, shortened: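 Bacterially expressed proteins: CDK2 (1–298) as a GST fusion, cyclin A (1–432 or 173–432) as a 6XHis fusion. […] Incubated 1 h at 4 °C with mild agitation, washed three times in binding buffer, and bound material analysed by SDS-PAGE; repeated 2–3 times.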

[1] = system: CDK2-cyclin A (Surface 2, hydrophobic patch); test: Fluorescence polarization displacement of FITC-p27^27−36 from CDK2-cyclin A; assay type: binding, human

B1: Skp2^Δ1−88: Skp2 lacking the first 88 residues (protein)
chain 1: RENFPGVSWDSLPDELLLGIFSCLCLPELLKVSGVCKRWYRLASDESLWQTLDLTGKNLHPDVTGRLLSQGVIAFRCPRSFMDQPLAEHFSPFRVQHMDLSNSVIEVSTLHGILSQCSKLQNLSLEGLRLSDPIVNTLAKNSNLVRLNLSGCSGFSEFALQTLLSSCSRLDELNLSWCFDFTEKHVQVAVAHVSETITQLNLSGYRKNLQKSDLSTLVRRCPNLVHLDLSDSVMLKNDCFQEFFQLNYLQHLSLSRCYDIIPETLLELGEIPTLKTLQVFGIVPDGTLQLLKEALPHLQINCSHFTTIARPTIGNKKNQEIWGIKCRLTLQKPSCL
chain 2: MPSIKLQSSDGEIFEVDVEIAKQSVTIKTMLEDLGMDPVPLPNVNAAILKKVIQWCTHHKDDPGSGGTDDIPVWDQEFLKVDQGTLFELILAANYLDIKGLLDVTCKTVANMIKGKTPEEIRKTFNIKNDFTEEEEAQVRKENQWCEEK
modifications: left off: GST, end not stated, kept | His6, end not stated, state not stated
- pull down / binding of CDK2-cyclin A^173−432 with or without Cks1 (CDK2-cyclin A): could not bind CDK2-cyclin A in the absence of Cks1

B2: 4A mutant of Skp2^1−424: full-length Skp2 with L32A/L33A/S39A/L41A (Motif 1 mutant) (protein)
chain 1: MHRKHLQEIPDLSSNVATSFTWGWDSSKTSEAASGMGVAAAEKEEPDSENIPQELLSNLGHPESPPRKRLKSKGSDKDFVIVRRPKLNRENFPGVSWDSLPDELLLGIFSCLCLPELLKVSGVCKRWYRLASDESLWQTLDLTGKNLHPDVTGRLLSQGVIAFRCPRSFMDQPLAEHFSPFRVQHMDLSNSVIEVSTLHGILSQCSKLQNLSLEGLRLSDPIVNTLAKNSNLVRLNLSGCSGFSEFALQTLLSSCSRLDELNLSWCFDFTEKHVQVAVAHVSETITQLNLSGYRKNLQKSDLSTLVRRCPNLVHLDLSDSVMLKNDCFQEFFQLNYLQHLSLSRCYDIIPETLLELGEIPTLKTLQVFGIVPDGTLQLLKEALPHLQINCSHFTTIARPTIGNKKNQEIWGIKCRLTLQKPSCL
chain 2: MPSIKLQSSDGEIFEVDVEIAKQSVTIKTMLEDLGMDPVPLPNVNAAILKKVIQWCTHHKDDPGSGGTDDIPVWDQEFLKVDQGTLFELILAANYLDIKGLLDVTCKTVANMIKGKTPEEIRKTFNIKNDFTEEEEAQVRKENQWCEEK
modifications: left off: GST, end not stated, cleaved | His6, end not stated, cleaved
- loss of displacement effectiveness versus wild-type ([1]; mutant versus wild-type Skp2^1−424, FITC-p27^27−36, Figure 4F): 3 fold

B3: F79A/I81A/R83A: full length Skp2 (Skp1-Skp2^1−424) with Motif 2 mutation F79A/I81A/R83A (protein)
chain 1: MHRKHLQEIPDLSSNVATSFTWGWDSSKTSELLSGMGVSALEKEEPDSENIPQELLSNLGHPESPPRKRLKSKGSDKDAVAVARPKLNRENFPGVSWDSLPDELLLGIFSCLCLPELLKVSGVCKRWYRLASDESLWQTLDLTGKNLHPDVTGRLLSQGVIAFRCPRSFMDQPLAEHFSPFRVQHMDLSNSVIEVSTLHGILSQCSKLQNLSLEGLRLSDPIVNTLAKNSNLVRLNLSGCSGFSEFALQTLLSSCSRLDELNLSWCFDFTEKHVQVAVAHVSETITQLNLSGYRKNLQKSDLSTLVRRCPNLVHLDLSDSVMLKNDCFQEFFQLNYLQHLSLSRCYDIIPETLLELGEIPTLKTLQVFGIVPDGTLQLLKEALPHLQINCSHFTTIARPTIGNKKNQEIWGIKCRLTLQKPSCL
chain 2: MPSIKLQSSDGEIFEVDVEIAKQSVTIKTMLEDLGMDPVPLPNVNAAILKKVIQWCTHHKDDPGSGGTDDIPVWDQEFLKVDQGTLFELILAANYLDIKGLLDVTCKTVANMIKGKTPEEIRKTFNIKNDFTEEEEAQVRKENQWCEEK
modifications: left off: GST, end not stated, cleaved | His6, end not stated, cleaved
- IC50 ([1]; 25 nM FITC-p27^27−36, CDK2-cyclin A 6.25 μM, HEPES pH 7.5, 30 min, N=4, Figure 3E): not determinable
- displacement of FITC-p27^27−36 (in words) ([1]; CDK2-cyclin A 6.25 μM, N=4, Figure 3E): greatly compromised for this function
